Results published in ChEMBL document CHEMBL5370658, “Development of First-in-Class Dual Sirt2/HDAC6 Inhibitors as Molecular Tools for Dual Inhibition of Tubulin Deacetylation” (J Med Chem, 2023).
The source made the active and inactive calls. No cut-off for these calls is given here.

Tests used:
HGC-27 = assay: Cytotoxicity against human HGC-27 cells assessed as inhibition of cell growth at 50 uM incubated for 72 hrs by MTS assay relative to control; assay type: functional
[1] = Cytotoxicity against human W1 Ovarian cancer cells assessed as inhibition of cell growth at 50 uM incubated for 72 hrs by MTT assay relative to control; assay type: functional
MCF7 = assay: Cytotoxicity against human MCF7 cells assessed as inhibition of cell growth at 50 uM incubated for 72 hrs by MTT assay relative to control; assay type: functional
[2] = Cytotoxicity against human PC-3M-luc cells assessed as inhibition of cell growth at 50 uM incubated for 72 hrs by MTS assay relative to control; assay type: functional
PC-3M-luc = settings: Homo sapiens, dose 20.0 µM, time 5.0 hrs
[3] = target: T1, NAD-dependent protein deacetylase sirtuin-2 (Homo sapiens) (UniProt Q8IXJ6); assay: Inhibition of recombinant human Sirt2 (56 to 356 residues) expressed in Escherichia coli BL21 Star (DE3) mediated demyristoylation activity using ZMML as substrate at 10 uM incubated for 4 hrs in presence of NAD+ by trypsin based fluorescence analysis relative to control
T1 sequence (whole entry): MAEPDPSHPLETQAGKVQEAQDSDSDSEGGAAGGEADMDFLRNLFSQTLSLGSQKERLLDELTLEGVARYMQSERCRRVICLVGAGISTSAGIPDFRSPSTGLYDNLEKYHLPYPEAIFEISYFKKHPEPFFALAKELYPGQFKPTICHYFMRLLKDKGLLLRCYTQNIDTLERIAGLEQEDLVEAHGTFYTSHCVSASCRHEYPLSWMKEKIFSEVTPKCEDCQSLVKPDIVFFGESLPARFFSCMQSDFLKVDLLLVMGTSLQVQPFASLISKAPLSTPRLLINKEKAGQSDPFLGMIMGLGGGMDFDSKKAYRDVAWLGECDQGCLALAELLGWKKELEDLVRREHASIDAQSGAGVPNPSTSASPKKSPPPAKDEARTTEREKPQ

[4] = target: T2, NAD-dependent protein deacetylase sirtuin-3, mitochondrial (Homo sapiens, UniProt Q9NTG7); assay: Inhibition of recombinant human Sirt3 (118 to 395 residues) expressed in Escherichia coli BL21 Star (DE3) using ZMAL as substrate incubated for 4 hrs in presence of NAD+ by trypsin based fluorescence analysis
T2 sequence (Q9NTG7 whole entry): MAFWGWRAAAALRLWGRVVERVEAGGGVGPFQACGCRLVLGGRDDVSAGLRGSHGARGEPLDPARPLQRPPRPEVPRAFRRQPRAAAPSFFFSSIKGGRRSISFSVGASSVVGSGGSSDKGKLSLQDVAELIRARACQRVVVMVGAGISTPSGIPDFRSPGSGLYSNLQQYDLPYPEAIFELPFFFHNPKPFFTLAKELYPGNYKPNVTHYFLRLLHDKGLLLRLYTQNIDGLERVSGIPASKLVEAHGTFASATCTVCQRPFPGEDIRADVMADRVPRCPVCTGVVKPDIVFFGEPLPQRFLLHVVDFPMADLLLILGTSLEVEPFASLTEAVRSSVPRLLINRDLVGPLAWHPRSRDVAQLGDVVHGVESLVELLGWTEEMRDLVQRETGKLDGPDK
Summary of the method: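 Human Sirt1 (134–747) or Sirt3 (118–395) expressed in E. coli, purified by Strep-Tactin and size exclusion. Assay with ZMAL (10.5 µM final) in Tris buffer pH 8.0, 5% DMSO, at 37 °C. Started with NAD+ (500 µM final). Conversion set to 15–30%.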

SMILES: Cc1cc(C)nc(SCC(=O)Nc2ncc(Cc3cccc(OCc4cn(CCOCCOCCOCCOCCC(=O)Nc5ccc(C(=O)NCc6ccc(C(=O)NO)cc6)cc5)nn4)c3)s2)n1
- inhibition at 50 µM (HGC-27): < 20%
- inhibition at 50 µM [1]: < 20%
- inhibition at 50 µM (MCF7): < 20%
- inhibition at 50 µM [2]: < 20%
- inhibition (PC-3M-luc): Active

SMILES: Cc1cc(C)nc(SCC(=O)Nc2ncc(Cc3cccc(OCc4cn(CCOCCOCCOCCOCCOCCOCCOCCOCCOCCOCCC(=O)Nc5ccc(C(=O)NCc6ccc(C(=O)NO)cc6)cc5)nn4)c3)s2)n1
- inhibition at 50 µM (HGC-27): < 20%
- inhibition at 50 µM [1]: < 20%
- inhibition at 50 µM (MCF7): < 20%
- inhibition at 50 µM [2]: < 20%
- inhibition (PC-3M-luc): Active

SMILES: O=C(CCCCCCC(=O)Nc1ccccc1)NO
- inhibition [3]: 18%

SMILES: COCCn1cc(COc2cccc(Cc3cnc(NC(=O)CSc4nc(C)cc(C)n4)s3)c2)nn1
- IC50 [4]: > 100 µM

SMILES: Cc1cc(C)nc(SCC(=O)Nc2ncc(Cc3cccc(OCc4cn(CCOCCOCCOCCOCCC(=O)Nc5ccc(C(=O)NCCCCCCC(=O)NO)cc5)nn4)c3)s2)n1
- inhibition at 50 µM [1]: < 20%
- inhibition at 50 µM (MCF7): < 20%
- inhibition at 50 µM [2]: < 20%
- inhibition (PC-3M-luc): Active

SMILES: Cc1cc(C)nc(SCC(=O)Nc2ncc(Cc3cccc(OCc4cn(Cc5ccccc5)nn4)c3)s2)n1
- inhibition at 50 µM [2]: < 20%
